ChEMBL document CHEMBL1143992, “Trypanosoma cruzi: activities of lapachol and alpha- and beta-lapachone derivatives against epimastigote and trypomastigote forms” (Bioorg Med Chem, 2008)

What was measured:
Trypanosoma cruzi [1] = assay: Effect on oxygen uptake per mg of protein in Trypanosoma cruzi Tulahuen epimastigotes relative to control; format: functional; parameters: concentration or dose not given beside the values
In short: (§1)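 Tulahuen epimastigotes were harvested on day 4 or 5 (500g, 10 min), washed and resuspended in 0.05 M sodium phosphate buffer pH 7.4 (0.107 M NaCl, 0.05 M KH2PO4). Respiration was measured polarographically with a Clark electrode as nanoatoms-gram O/min/mg protein, as % of control. Redox cycling was measured with 20 mM KCN, as % of KCN control. Values are means of three experiments.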

Trypanosoma cruzi [2] = assay: Growth inhibition of Trypanosoma cruzi Tulahuen epimastigotes assessed as drug level causing decrease in growth constant; format: functional, organism-based
In short: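 Tulahuen epimastigotes were seeded at 3 × 10^6/mL in Diamond's medium with 4 µM hemin, 5% FBS and penicillin/streptomycin at 28 °C. Drugs were added in DMSO (1% final) at several concentrations, in triplicate. Growth was followed daily for 10 days by nephelometry and fitted to first-order kinetics to give the growth constant k. ICk50 is the concentration lowering k by 50%.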

Trypanosoma cruzi [3] = assay: Effect on oxygen redox cycling in Trypanosoma cruzi Tulahuen assessed as oxygen consumption per mg of protein relative to control; format: functional; parameters: concentration or dose not given beside the values; in short: as §1
Trypanosoma cruzi [4] = assay: Antitrypanosomal activity against Trypanosoma cruzi MF assessed as trypomastigote viability at 1.93 uM by MTT assay relative to control
Trypanosoma cruzi [5] = assay: Antitrypanosomal activity against Trypanosoma cruzi MF assessed as trypomastigote viability at 31.3 uM by MTT assay relative to control
Trypanosoma cruzi [6] = assay: Antitrypanosomal activity against Trypanosoma cruzi MF assessed as trypomastigote viability at 0.19 uM by MTT assay relative to control
Trypanosoma cruzi [7] = assay: Antitrypanosomal activity against Trypanosoma cruzi MF assessed as trypomastigote viability at 22.2 uM by MTT assay relative to control
Trypanosoma cruzi [8] = assay: Antitrypanosomal activity against Trypanosoma cruzi MF assessed as viability at 3.75 uM by MTT assay relative to control
Trypanosoma cruzi [9] = assay: Antitrypanosomal activity against Trypanosoma cruzi MF assessed as trypomastigote viability at >100 uM by MTT assay relative to control
Trypanosoma cruzi [10] = assay: Antitrypanosomal activity against Trypanosoma cruzi MF assessed as trypomastigote viability at 20.1 uM by MTT assay relative to control
Trypanosoma cruzi [11] = assay: Antitrypanosomal activity against Trypanosoma cruzi MF assessed as trypomastigote viability at 24.7 uM by MTT assay relative to control
Trypanosoma cruzi [12] = assay: Antitrypanosomal activity against Trypanosoma cruzi MF assessed as trypomastigote viability at 38.1 uM by MTT assay relative to control
Trypanosoma cruzi [13] = assay: Antitrypanosomal activity against Trypanosoma cruzi MF assessed as trypomastigote viability at 24.5 uM by MTT assay relative to control

SMILES	IC50 (Trypanosoma cruzi [2]) [µM]	Activity (Trypanosoma cruzi [1]) [%]	Activity (Trypanosoma cruzi [3]) [%]	other results
CC1CCC2=C(O1)c1ccccc1C(=O)C2=O (stereo not given)	1.93	100.6	100	Activity (Trypanosoma cruzi [4]): 40.3%
CC(C)=CCC1=C(O)C(=O)c2ccccc2C1=O [LAPACHOL]	31.3	51.8	82	Activity (Trypanosoma cruzi [5]): 41.7%
CC(C)(O)CCC1=C(O)C(=O)c2ccccc2C1=O	> 100	125	109	Activity (Trypanosoma cruzi [9]): 112.6%
CC1(C)C=CC2=C(O1)C(=O)c1ncccc1C2=O	20.1	243.3	254	Activity (Trypanosoma cruzi [10]): 44.8%
COc1cccc2c1C(=O)C1=C(C=CC(C)(C)O1)C2=O	38.1	100.2	100	Activity (Trypanosoma cruzi [12]): 26.7%
O=C(Cn1ccnc1[N+](=O)[O-])NCc1ccccc1 [BENZNIDAZOLE]	20.6	57.8	82	–
CC(=O)CC1CCC2=C(O1)C(=O)c1ccccc1C2=O (stereo not given)	36.3	142.5	168	–

More lines, in order of falling IC50 (Trypanosoma cruzi [2]), values ahead:

IC50 (Trypanosoma cruzi [2]) [µM]	SMILES	Activity (Trypanosoma cruzi [1]) [%]	Activity (Trypanosoma cruzi [3]) [%]	other results
35.2	CC(=O)CCC1=C(O)C(=O)c2ccccc2C1=O	100.6	100	–
26.2	CC1CC(c2ccccc2)C2=C(O1)C(=O)c1ccccc1C2=O (stereo not given)	95.4	96	–
24.7	CC1(C)CCC2=C(O1)c1ccccc1C(=O)C2=O [LAPACHONE]	107.5	100	Activity (Trypanosoma cruzi [11]): 2.9%
24.5	CC1CCC2=C(O1)C(=O)c1ccccc1C2=O (stereo not given)	138.8	173	Activity (Trypanosoma cruzi [13]): 15.6%
22.2	CC(=O)OC1CC(C)(C)OC2=C1C(=O)c1ccccc1C2=O (stereo not given)	135.5	168	Activity (Trypanosoma cruzi [7]): 32.9%
9.5	CC1CS(=O)(=O)CCN1/N=C/c1ccc([N+](=O)[O-])o1 (stereo not given) [NIFURTIMOX]	120.4	113	–
3.75	CC1(C)OC2=C(CC1O)C(=O)C(=O)c1ccccc12 (stereo not given)	96.8	100	Activity (Trypanosoma cruzi [8]): 30.4%
0.19	CC1(C)CC(O)C2=C(O1)C(=O)c1ncccc1C2=O (stereo not given)	33.2	55	Activity (Trypanosoma cruzi [6]): 8.8%
